Data set [1] concerns the target T1, Seed linoleate 13S-lipoxygenase-1 (Glycine max, UniProt P08170).
T1 sequence (P08170 whole entry): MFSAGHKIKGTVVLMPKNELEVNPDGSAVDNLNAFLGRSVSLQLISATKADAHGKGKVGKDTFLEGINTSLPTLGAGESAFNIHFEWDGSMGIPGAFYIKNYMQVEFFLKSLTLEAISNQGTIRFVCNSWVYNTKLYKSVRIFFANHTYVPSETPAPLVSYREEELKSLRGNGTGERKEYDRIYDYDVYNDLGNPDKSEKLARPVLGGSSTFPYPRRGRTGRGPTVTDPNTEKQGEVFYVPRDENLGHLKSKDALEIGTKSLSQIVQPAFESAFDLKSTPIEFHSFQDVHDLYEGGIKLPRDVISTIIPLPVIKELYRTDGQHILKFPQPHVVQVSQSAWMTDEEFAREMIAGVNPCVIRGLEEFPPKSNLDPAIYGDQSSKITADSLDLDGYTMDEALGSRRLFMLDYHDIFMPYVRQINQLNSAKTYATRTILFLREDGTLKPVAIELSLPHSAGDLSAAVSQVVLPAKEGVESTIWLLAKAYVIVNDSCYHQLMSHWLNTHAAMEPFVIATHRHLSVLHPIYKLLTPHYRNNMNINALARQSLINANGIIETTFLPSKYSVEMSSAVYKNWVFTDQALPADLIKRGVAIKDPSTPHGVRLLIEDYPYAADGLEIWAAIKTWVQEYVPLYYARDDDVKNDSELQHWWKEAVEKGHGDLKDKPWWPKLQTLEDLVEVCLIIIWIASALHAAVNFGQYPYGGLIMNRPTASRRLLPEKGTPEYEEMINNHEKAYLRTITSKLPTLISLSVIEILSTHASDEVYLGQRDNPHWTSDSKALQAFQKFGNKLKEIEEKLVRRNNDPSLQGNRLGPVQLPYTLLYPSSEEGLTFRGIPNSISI
Nature of the data set: Inhibition of soybean lipoxygenase-1 assessed as formation of 13-HPOD from linoleic acid preincubated for 10 mins measured by real-time spectrophotometric analysis.

For data set [2], the target named is T2, Probable linoleate 9S-lipoxygenase 5 (Solanum tuberosum) (UniProt Q43191).
T2 sequence (whole entry): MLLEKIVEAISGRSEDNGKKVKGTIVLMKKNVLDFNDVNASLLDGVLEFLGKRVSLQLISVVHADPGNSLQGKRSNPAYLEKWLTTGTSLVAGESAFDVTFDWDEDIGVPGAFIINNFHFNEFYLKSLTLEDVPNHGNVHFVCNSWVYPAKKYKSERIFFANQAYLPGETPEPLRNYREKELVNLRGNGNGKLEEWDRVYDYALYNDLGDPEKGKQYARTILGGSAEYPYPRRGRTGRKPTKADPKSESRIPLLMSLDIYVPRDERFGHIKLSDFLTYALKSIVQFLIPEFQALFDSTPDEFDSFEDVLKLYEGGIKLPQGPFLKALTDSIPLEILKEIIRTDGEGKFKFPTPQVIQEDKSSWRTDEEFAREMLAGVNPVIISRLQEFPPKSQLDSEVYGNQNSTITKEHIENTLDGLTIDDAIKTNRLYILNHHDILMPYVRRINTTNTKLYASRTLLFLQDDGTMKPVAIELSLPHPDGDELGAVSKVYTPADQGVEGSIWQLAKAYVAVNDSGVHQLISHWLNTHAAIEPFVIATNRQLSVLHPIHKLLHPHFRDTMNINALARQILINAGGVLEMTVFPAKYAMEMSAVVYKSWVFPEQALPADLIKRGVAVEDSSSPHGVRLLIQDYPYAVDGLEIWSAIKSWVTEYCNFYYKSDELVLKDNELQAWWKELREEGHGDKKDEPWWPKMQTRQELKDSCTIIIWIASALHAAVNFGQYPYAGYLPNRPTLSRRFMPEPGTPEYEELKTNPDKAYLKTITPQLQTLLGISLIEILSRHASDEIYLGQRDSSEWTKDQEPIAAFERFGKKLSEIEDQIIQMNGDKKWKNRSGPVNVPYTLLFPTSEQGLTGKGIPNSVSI
Briefly: Inhibition of potato 5-lipoxygenase assessed as residual activity preincubated for 10 mins measured by real-time spectrophotometric analysis. In a few lines:
(§1)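 Single-concentration screen against soybean LOX-1 and potato 5-LOX. Enzyme preincubated 10 min with 50 µM compound. Formation of conjugated diene 13-HPOD from linoleic acid followed spectrophotometrically in real time. Residual activity given as percent of blank without inhibitor. Average of three independent experiments with standard deviations.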

For data set [3], the target named is T2, Probable linoleate 9S-lipoxygenase 5 (Solanum tuberosum). Nature of the data set: Activation of potato 5-lipoxygenase assessed as residual activity at 50 uM preincubated for 10 mins measured by real-time spectrophotometric analysis relative to untreated control. In a few lines:
as §1

Data set [4] deals with T3, Seed linoleate 13S-lipoxygenase-1 (Glycine max) (UniProt P08170).
T3 sequence (whole entry): T1 sequence (P08170 whole entry)
Briefly: Inhibition of soybean lipoxygenase-1 assessed as formation of 13-HPOD from linoleic acid preincubated for 10 mins measured by real-time spectrophotometric analysis.

Data set [5] is described as follows: Critical micelles concentration of the compound in 0.2 M borate buffer at pH 9. Type of data set: physicochemical. In a few lines:
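Surface tension plotted against log concentration in 0.2 M borate buffer pH 9.0 at 19 °C (SLO-1 assay conditions). CMC read from the plot.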

Data set [6] addresses T1, Seed linoleate 13S-lipoxygenase-1. Briefly: Inhibition of soybean lipoxygenase-1 assessed as inhibition constant for enzyme-substrate-inhibitor complex by Lineweaver-Burk plot. In a few lines: (§2)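 SLO-1 conversion of linoleic acid monitored spectrophotometrically in 0.2 M borate buffer pH 9.0 with no inhibitor or after preincubation with 6 or 11 µM inhibitor. Vmax and Km (apparent) taken from Lineweaver–Burk intercepts. Ki (free enzyme) and K'i (substrate-bound enzyme) calculated with a mixed-inhibition model. n=3, ±S.D.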

The target is the same in data set [7]. Briefly: Inhibition of soybean lipoxygenase-1 assessed as inhibition constant for enzyme-inhibitor complex by Lineweaver-Burk plot. The gist of the method:
as §2

Data set [8] addresses T2, Probable linoleate 9S-lipoxygenase 5 (Solanum tuberosum). The following applies: 6 uM.
Data set [9] has the same target. The conditions noted are these: 50 uM.
The target is the same in data set [10]. Nature of the data set: Activation of potato 5-lipoxygenase assessed as increase in residual activity preincubated for 10 mins measured by real-time spectrophotometric analysis. In a few lines:
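Potato 5-LOX in 0.1 M phosphate buffer pH 6.3, preincubated with a range of activator concentrations or without compound (control). Formation of […] from linoleic acid monitored spectrophotometrically in real time. Activity expressed against control. Mean of three independent experiments ±S.D.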

For data set [11] the target is unchanged. Nature of the data set: Activation of potato 5-lipoxygenase assessed as increase in residual activity preincubated for 10 mins measured by real-time spectrophotometric analysis by Lineweaver-Burk plot. In a few lines: (§3)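 Potato 5-LOX kinetics: enzyme preincubated without activator or with activator at 12.5, 25 and 50 µM. Conjugated diene formation from linoleic acid followed spectrophotometrically in real time, in 0.1 M phosphate buffer pH 6.3. Lineweaver–Burk plots drawn. K_A, α and β derived from re-plots of 1/Δslope and 1/Δintercept using the non-essential activation equation. n=3, ±S.D.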

Data set [12] is described as follows: Critical micelles concentration of the compound in 0.1 M phosphate buffer at pH 6.3. The data set is classed as physicochemical. In a few lines: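 Surface tension measured against log concentration in 0.1 M phosphate buffer pH 6.3 at 25 °C (potato 5-LOX assay conditions). CMC read from the plot.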
Data set [13] deals with T2, Probable linoleate 9S-lipoxygenase 5 (Solanum tuberosum). Nature of the data set: Activation of potato 5-lipoxygenase assessed as binding constant for substrate bound enzyme preincubated for 10 mins measured by real-time spectrophotometric analysis by Lineweaver-Burk plot. The gist of the method: as §3
For data set [14] the target is unchanged. Nature of the data set: Activation of potato 5-lipoxygenase assessed as increase in enzyme catalytic rate preincubated for 10 mins measured by real-time spectrophotometric analysis relative to untreated control. The gist of the method: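 Non-essential activation analysis of potato 5-LOX in 0.1 M phosphate buffer pH 6.3. Linoleic acid conversion read spectrophotometrically after preincubation with 0, 12.5, 25 or 50 µM activator. β, the change in catalytic constant, is taken from the re-plot of 1/Δintercept from Lineweaver–Burk plots. Three independent experiments.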

The source made the active and inactive calls. No cut-off for these calls is given here.

As for `O=C(O)c1c(O)cc(O)cc1CCc1ccc(Cc2nc3ccccc3o2)cc1`, the IC50 in [1] came out at 58.5 µM. Besides, the inhibition result in [2] is “inactive”.

With `CCCCCCCc1ccc(CCc2cccc(O)c2C(=O)O)cc1`, in data set [3], the outcome was Active and the fold change (FC) worked out at 3.

Take `O=C(O)c1c(O)cccc1CCc1ccc2nc(-c3ccccc3)oc2c1`: the inhibition entry in data set [4] was “Active”. For the same molecule, the inhibition entry in data set [2] is “inactive”.

Take `CCCCCCCc1ccc(CCc2cc(O)cc(O)c2C(=O)O)cc1`: the CMC in data set [5] was 436 µM. For the same molecule, the Ki in data set [6] amounted to 15.7 µM; in [7], 9.8 µM. In addition, the IC50 in data set [1] came to 11.1 µM. In data set [2], the inhibition entry is “inactive”.

As for `CCCCCCCCCCCCCCCc1cc(O)cc(O)c1C(=O)O`, the inhibition result in data set [4] was “Active”. The inhibition result in data set [2] is “inactive”.

As to `CCCCCCCCCCCCCCCc1cccc(O)c1C(=O)O` [ANACARDIC ACID], in data set [5], the CMC was determined as 390 µM. Further, the inhibition is 30% in [8] and 50% in data set [9].

With `CCCCCCCCCCCCCCCc1cccc(O)c1C(=O)OC`, in [4], the inhibition entry is “inactive”.

As for `CCCCCCCCCCCCCCOc1cccc(O)c1C(=O)O`, the Activity entry in data set [10] was “Dose-dependent effect”. Also, the results for the Ka in data set [11] and in data set [13] were 1.8 mM and 24 µM, respectively. The result in data set [3] was Active. Further, the fold change (FC) was 3 in data set [3] and 1.4 in data set [14]. Moreover, the IC50 in data set [1] stood at 55.4 µM. Also, the CMC in [12] worked out at 208 µM.

Broadly, the IC50 is the concentration that gives 50% inhibition. What is called inhibition is the percentage by which the read-out fell short of the control. As a reminder, the Ki is the equilibrium dissociation constant of an inhibitor or competing ligand from its target.
